≈ marks a conversion by molar mass, not a printed value.
Tests used:
Type in all cases: functional
Staphylococcus hominis [1] = test: Bactericidal activity against methicillin-resistant coagulase-negative Staphylococcus hominis after 24 hrs by plate counting method
Staphylococcus hominis [2] = test: Bactericidal activity against methicillin-susceptible coagulase-negative Staphylococcus hominis after 24 hrs by plate counting method
Outline: (§1)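 Clinical staphylococcal isolates from patient body fluids, blood, genital secretions, pus or sputum; species by conventional methods or Vitek. Twofold dilutions in Mueller-Hinton broth, inoculum 5 × 10^5 CFU/ml, 37°C aerobic 24 h (CLSI M7-A6 microdilution). About 100 μl from each well without visible growth spread on MHA; 37°C 24 h. MBC = lowest concentration giving no growth on agar.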

[3] = test system: Staphylococcus haemolyticus; test: Antimicrobial activity against methicillin-susceptible coagulase-negative Staphylococcus haemolyticus assessed as susceptible isolates after 24 hrs by broth microdilution method
Staphylococcus hominis [4] = test: Antimicrobial activity against methicillin-resistant coagulase-negative Staphylococcus hominis after 24 hrs by broth microdilution method
Outline: (§2)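 Clinical isolates came from blood, body fluids, genital secretions, pus or sputum, identified conventionally or by Vitek. MICs were run by CLSI M7-A6 broth microdilution in Mueller-Hinton broth with 5 × 10^5 CFU/ml inoculum. Agents were twofold serially diluted, starting from 10% DMSO. Drug-free and uninoculated controls were included. Plates were incubated aerobically at 37°C for 24 h; MIC is the lowest concentration giving no visible growth.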

Staphylococcus hominis [5] = test: Antimicrobial activity against methicillin-susceptible coagulase-negative Staphylococcus hominis assessed as resistant isolates after 24 hrs by broth microdilution method
Mammaliicoccus sciuri [6] = test: Antimicrobial activity against methicillin-resistant coagulase-negative Staphylococcus sciuri assessed as resistant isolates after 24 hrs by broth microdilution method
Staphylococcus aureus [7] = test: Antimicrobial activity against methicillin-resistant Staphylococcus aureus assessed as susceptible isolates after 24 hrs by broth microdilution method
[8] = test system: Staphylococcus haemolyticus; test: Antimicrobial activity against methicillin-resistant coagulase-negative Staphylococcus haemolyticus after 24 hrs by broth microdilution method; outline: as §2
[9] = test system: Staphylococcus epidermidis; test: Antimicrobial activity against methicillin-resistant coagulase-negative Staphylococcus epidermidis assessed as intermediate resistant isolates after 24 hrs by broth microdilution method
Staphylococcus aureus [10] = test: Antimicrobial activity against methicillin-susceptible Staphylococcus aureus assessed as susceptible isolates after 24 hrs by broth microdilution method
Staphylococcus simulans = test: Antimicrobial activity against methicillin-resistant coagulase-negative Staphylococcus simulans after 24 hrs by broth microdilution method; outline: as §2
[11] = test system: Staphylococcus epidermidis; test: Antimicrobial activity against methicillin-resistant coagulase-negative Staphylococcus epidermidis after 24 hrs by broth microdilution method; outline: as §2
Mammaliicoccus sciuri [12] = test: Antimicrobial activity against methicillin-susceptible coagulase-negative Staphylococcus sciuri assessed as susceptible isolates after 24 hrs by broth microdilution method
Outline: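 Clinical isolates from blood, body fluids, pus, sputum or genital secretions, identified conventionally or by Vitek, were tested alongside ATCC 29213 and ATCC 12228 controls. CLSI M7-A6 broth microdilution in Mueller-Hinton broth used twofold dilutions from a 10% DMSO solution and 5 × 10^5 CFU/ml inoculum. Drug-free and uninoculated wells served as controls; incubation was aerobic at 37°C for 24 h. MIC was the lowest concentration with no visible growth.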

[13] = test system: Staphylococcus epidermidis; test: Antimicrobial activity against methicillin-susceptible coagulase-negative Staphylococcus epidermidis assessed as susceptible isolates after 24 hrs by broth microdilution method
[14] = test system: Staphylococcus haemolyticus; test: Antimicrobial activity against methicillin-susceptible coagulase-negative Staphylococcus haemolyticus assessed as resistant isolates after 24 hrs by broth microdilution method
[15] = test system: Staphylococcus epidermidis; test: Antimicrobial activity against methicillin-susceptible coagulase-negative Staphylococcus epidermidis after 24 hrs by broth microdilution method; outline: as §2
Mammaliicoccus sciuri [16] = test: Antimicrobial activity against methicillin-resistant coagulase-negative Staphylococcus sciuri assessed as intermediate resistant isolates after 24 hrs by broth microdilution method
Staphylococcus aureus [17] = test: Bactericidal activity against methicillin-resistant Staphylococcus aureus after 24 hrs by plate counting method
[18] = test system: Staphylococcus haemolyticus; test: Bactericidal activity against methicillin-susceptible coagulase-negative Staphylococcus haemolyticus after 24 hrs by plate counting method; outline: as §1
Staphylococcus aureus [19] = test: Antimicrobial activity against methicillin-resistant Staphylococcus aureus assessed as resistant isolates after 24 hrs by broth microdilution method
[20] = Staphylococcus haemolyticus, 24 h

Row | Molecule | MBC50 (Staphylococcus hominis [1]) | MBC50 (Staphylococcus hominis [2]) | Activity [3] | MIC50 (Staphylococcus hominis [4]) | MIC90 (Staphylococcus hominis [4]) | Activity (Staphylococcus hominis [5]) | Activity (Mammaliicoccus sciuri [6]) | Activity (Staphylococcus aureus [7]) | MIC50 [8] | MIC90 [8] | Activity [9] | Activity (Staphylococcus aureus [10]) | MIC50 (Staphylococcus simulans) | MIC90 (Staphylococcus simulans) | MIC50 [11] | MIC90 [11] | Activity (Mammaliicoccus sciuri [12]) | Activity [13] | Activity [14] | MIC50 [15] | also measured
1 | CN(C)[C@@H]1C(O)=C(C(N)=O)C(=O)[C@@]2(O)C(O)=C3C(=O)c4c(O)cccc4[C@@](C)(O)[C@H]3C[C@@H]12 [TETRACYCLINE] | 4 µg/mL (≈ 9 µM) | 8 µg/mL (≈ 18 µM) | 69% | 1 µg/mL (≈ 2.25 µM) | 64 µg/mL (≈ 144 µM) | 12% | 75% | 30% | 1 µg/mL (≈ 2.25 µM) | 64 µg/mL (≈ 144 µM) | 7% | 70% | 1 µg/mL (≈ 2.25 µM) | 64 µg/mL (≈ 144 µM) | 1 µg/mL (≈ 2.25 µM) | 64 µg/mL (≈ 144 µM) | 69% | 69% | 12% | 0.5 µg/mL (≈ 1.13 µM) | MBC (Staphylococcus hominis [1]; Staphylococcus hominis, 24 h): 0.5 µg/mL (≈ 1.13 µM); MBC90 (Staphylococcus hominis [2]): 128 µg/mL (≈ 288 µM); MBC (Staphylococcus hominis [2]; Staphylococcus hominis, 24 h): 1 µg/mL (≈ 2.25 µM); MIC [15]: 0.5 µg/mL (≈ 1.13 µM); MIC90 [15]: 32 µg/mL (≈ 72 µM); Activity (Mammaliicoccus sciuri [16]): 7%; MBC50 (Staphylococcus aureus [17]): 64 µg/mL (≈ 144 µM); MBC90 (Staphylococcus aureus [17]): 512 µg/mL (≈ 1150 µM); MBC (Staphylococcus aureus [17]; Staphylococcus aureus, 24 h): 2 µg/mL (≈ 4.5 µM); MBC50 [18]: 8 µg/mL (≈ 18 µM); MBC90 [18]: 128 µg/mL (≈ 288 µM); MBC [18, 20]: 1 µg/mL (≈ 2.25 µM)
2 | CC[C@H]1OC(=O)[C@H](C)[C@@H](O[C@H]2C[C@@](C)(OC)[C@@H](O)[C@H](C)O2)[C@H](C)[C@@H](O[C@@H]2O[C@H](C)C[C@H](N(C)C)[C@H]2O)[C@](C)(O)C[C@@H](C)C(=O)[C@H](C)[C@@H](O)[C@]1(C)O [ERYTHROMYCIN] | 32 µg/mL (≈ 43.6 µM) | 2 µg/mL (≈ 2.73 µM) | 50% | 16 µg/mL (≈ 21.8 µM) | 32 µg/mL (≈ 43.6 µM) | 27% | 74% | 0% | 16 µg/mL (≈ 21.8 µM) | 32 µg/mL (≈ 43.6 µM) | 15% | 56% | 16 µg/mL (≈ 21.8 µM) | 32 µg/mL (≈ 43.6 µM) | 16 µg/mL (≈ 21.8 µM) | 32 µg/mL (≈ 43.6 µM) | 50% | 50% | 27% | 0.5 µg/mL (≈ 0.681 µM) | MBC (Staphylococcus hominis [1]; Staphylococcus hominis, 24 h): 1 µg/mL (≈ 1.36 µM); MBC (Staphylococcus hominis [2]; Staphylococcus hominis, 24 h): 1 µg/mL (≈ 1.36 µM); MIC [15]: 0.5 µg/mL (≈ 0.681 µM); MIC90 [15]: 16 µg/mL (≈ 21.8 µM); Activity (Mammaliicoccus sciuri [16]): 15%; Activity (Staphylococcus aureus [19]): 100%; MBC (Staphylococcus aureus [17]; Staphylococcus aureus, 24 h): 32 µg/mL (≈ 43.6 µM); MBC50 [18]: 2 µg/mL (≈ 2.73 µM); MBC [18, 20]: 1 µg/mL (≈ 1.36 µM)
3 | GENTAMICIN | 8 µg/mL | 1 µg/mL | 73% | 8 µg/mL | 64 µg/mL | 27% | 48% | 15% | 8 µg/mL | 64 µg/mL | 7% | 52% | 8 µg/mL | 64 µg/mL | 8 µg/mL | 64 µg/mL | 73% | 73% | 27% | 0.125 µg/mL | MBC (Staphylococcus hominis [1]): 0.25 µg/mL; MBC90 (Staphylococcus hominis [1]): 128 µg/mL; MBC (Staphylococcus hominis [2]): 0.25 µg/mL; MBC90 (Staphylococcus hominis [2]): 64 µg/mL; MIC90 [15]: 32 µg/mL; Activity (Mammaliicoccus sciuri [16]): 7%; Activity (Staphylococcus aureus [19]): 63%; MBC (Staphylococcus aureus [17]): 2 µg/mL; MBC50 (Staphylococcus aureus [17]): 64 µg/mL; MBC90 (Staphylococcus aureus [17]): 128 µg/mL; MBC [18]: 0.25 µg/mL; MBC50 [18]: 1 µg/mL; MBC90 [18]: 64 µg/mL
4 | CN[C@H](CC(C)C)C(=O)N[C@H]1C(=O)N[C@@H](CC(N)=O)C(=O)N[C@H]2C(=O)N[C@H]3C(=O)N[C@H](C(=O)N[C@H](C(=O)O)c4cc(O)cc(O)c4-c4cc3ccc4O)[C@H](O)c3ccc(c(Cl)c3)Oc3cc2cc(c3O[C@@H]2O[C@H](CO)[C@@H](O)[C@H](O)[C@H]2O[C@H]2C[C@](C)(N)[C@H](O)[C@H](C)O2)Oc2ccc(cc2Cl)[C@H]1O [VANCOMYCIN] | 2 µg/mL (≈ 1.38 µM) | 1 µg/mL (≈ 0.69 µM) | 100% | 0.125 µg/mL (≈ 0.0863 µM) | 2 µg/mL (≈ 1.38 µM) | 0% | 0% | 100% | 0.125 µg/mL (≈ 0.0863 µM) | 2 µg/mL (≈ 1.38 µM) | 0% | 100% | 0.125 µg/mL (≈ 0.0863 µM) | 2 µg/mL (≈ 1.38 µM) | 0.125 µg/mL (≈ 0.0863 µM) | 2 µg/mL (≈ 1.38 µM) | 100% | 100% | 0% | 0.25 µg/mL (≈ 0.173 µM) | MBC90 (Staphylococcus hominis [1]): 4 µg/mL (≈ 2.76 µM); MBC (Staphylococcus hominis [1]; Staphylococcus hominis, 24 h): 0.5 µg/mL (≈ 0.345 µM); MBC90 (Staphylococcus hominis [2]): 4 µg/mL (≈ 2.76 µM); MBC (Staphylococcus hominis [2]; Staphylococcus hominis, 24 h): 0.125 µg/mL (≈ 0.0863 µM); MIC (Staphylococcus hominis [4]): 0.125 µg/mL (≈ 0.0863 µM); MIC [8]: 0.125 µg/mL (≈ 0.0863 µM); MIC (Staphylococcus simulans): 0.125 µg/mL (≈ 0.0863 µM); MIC [11]: 0.125 µg/mL (≈ 0.0863 µM); MIC90 [15]: 1 µg/mL (≈ 0.69 µM); Activity (Mammaliicoccus sciuri [16]): 0%; Activity (Staphylococcus aureus [19]): 0%; MBC50 (Staphylococcus aureus [17]): 1 µg/mL (≈ 0.69 µM); MBC90 (Staphylococcus aureus [17]): 2 µg/mL (≈ 1.38 µM); MBC (Staphylococcus aureus [17]; Staphylococcus aureus, 24 h): 0.5 µg/mL (≈ 0.345 µM); MBC50 [18]: 1 µg/mL (≈ 0.69 µM); MBC90 [18]: 4 µg/mL (≈ 2.76 µM); MBC [18, 20]: 0.125 µg/mL (≈ 0.0863 µM)
5 | C[C@H]1COc2c(N3CCN(C)CC3)c(F)cc3c(=O)c(C(=O)O)cn1c23.C[C@H]1COc2c(N3CCN(C)CC3)c(F)cc3c(=O)c(C(=O)O)cn1c23.O [LEVOFLOXACIN] | 4 µg/mL | 1 µg/mL | 96% | 0.25 µg/mL | 4 µg/mL | 4% | 59% | 18% | 0.25 µg/mL | 4 µg/mL | 15% | 81% | 0.25 µg/mL | 4 µg/mL | 0.25 µg/mL | 4 µg/mL | 96% | 96% | 4% | 0.25 µg/mL | MBC90 (Staphylococcus hominis [1]): 16 µg/mL; MBC (Staphylococcus hominis [1]; Staphylococcus hominis, 24 h): 0.5 µg/mL; MBC90 (Staphylococcus hominis [2]): 4 µg/mL; MBC (Staphylococcus hominis [2]; Staphylococcus hominis, 24 h): 0.5 µg/mL; MIC (Staphylococcus hominis [4]): 0.25 µg/mL; MIC [8]: 0.25 µg/mL; MIC (Staphylococcus simulans): 0.25 µg/mL; MIC [11]: 0.25 µg/mL; MIC [15]: 0.25 µg/mL; MIC90 [15]: 0.5 µg/mL; Activity (Mammaliicoccus sciuri [16]): 15%; Activity (Staphylococcus aureus [19]): 82%; MBC50 (Staphylococcus aureus [17]): 16 µg/mL; MBC90 (Staphylococcus aureus [17]): 512 µg/mL; MBC (Staphylococcus aureus [17]; Staphylococcus aureus, 24 h): 0.5 µg/mL; MBC50 [18]: 1 µg/mL; MBC90 [18]: 4 µg/mL; MBC [18, 20]: 0.5 µg/mL
